# In ChEMBL document CHEMBL4339190, “2,6-Disubstituted imidazo[2,1-b][1,3,4]thiadiazole derivatives as potent staphylococcal biofilm inhibitors” (Eur J Med Chem, 2019):
# The source made the active and inactive calls. No cut-off for these calls is given here.
# Columns and labels:
# Pseudomonas aeruginosa [1] = assay: Antimicrobial activity against Pseudomonas aeruginosa ATCC 15442 assessed as growth inhibition of planktonic forms incubated for 24 hrs; assay type: organism-based; details: in vitro
# In short: (§1)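 Broth microdilution in tryptic soy broth. Two-fold series 100 to 0.75 μg/mL made from a 1 mg/mL stock in 0.9% NaCl. Inoculum ~10⁶ cfu/mL taken from a 24 h culture, 37 °C 24 h.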
# [2] = test system: Staphylococcus epidermidis; assay: Antimicrobial activity against Staphylococcus epidermidis ATCC 12228 assessed as growth inhibition of planktonic forms incubated for 24 hrs; assay type: organism-based; details: in vitro; in short: as §1
# [3] = test system: Staphylococcus epidermidis; assay: Antibiofilm activity against Staphylococcus epidermidis ATCC 12228 incubated for 24 hrs by crystal violet-staining based assay; assay type: functional
# In short: (§2)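 Biofilm prevention: 0.5 McFarland inoculum (2.5 µL) in 100 µL TSB with 2% w/v glucose, compound present from the start over 100–0.1 µg/mL, 37 °C 24 h. Washed with PBS, stained 0.1% w/v crystal violet 30 min, eluted with 33% v/v acetic acid, read at 570 nm. BIC50 (50% inhibition versus untreated control) derived by linear regression; triplicate, repeated at least twice.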
# Pseudomonas aeruginosa [4] = assay: Antibiofilm activity against Pseudomonas aeruginosa ATCC 15442 incubated for 24 hrs by crystal violet-staining based assay; assay type: functional; in short: as §2
# Staphylococcus aureus [5] = assay: Antimicrobial activity against Staphylococcus aureus ATCC 25923 assessed as growth inhibition of planktonic forms incubated for 24 hrs; assay type: organism-based; details: in vitro; in short: as §1
# Staphylococcus aureus [6] = assay: Antimicrobial activity against Staphylococcus aureus ATCC 6538 assessed as growth inhibition of planktonic forms incubated for 24 hrs; assay type: organism-based; details: in vitro; in short: as §1
# Staphylococcus aureus [7] = assay: Antibiofilm activity against Staphylococcus aureus ATCC 25923 incubated for 24 hrs by crystal violet-staining based assay; assay type: functional; in short: as §2
# Escherichia coli [8] = assay: Antibiofilm activity against Escherichia coli ATCC 25922 incubated for 24 hrs by crystal violet-staining based assay; assay type: functional; in short: as §2
# Escherichia coli [9] = assay: Antimicrobial activity against Escherichia coli ATCC 25922 assessed as growth inhibition of planktonic forms incubated for 24 hrs; assay type: organism-based; details: in vitro; in short: as §1
# Staphylococcus aureus [10] = assay: Antibiofilm activity against Staphylococcus aureus ATCC 6538 incubated for 24 hrs by crystal violet-staining based assay; assay type: functional; in short: as §2
# Pseudomonas aeruginosa [11] = assay: Antibiofilm activity against Pseudomonas aeruginosa ATCC 15442 assessed as inhibition of biofilm formation at 100 ug/ml incubated for 24 hrs by crystal violet-staining based assay; assay type: functional; details: ATCC 15442, 24 h
# Escherichia coli [12] = assay: Antibiofilm activity against Escherichia coli ATCC 25922 assessed as inhibition of biofilm formation at 100 ug/ml incubated for 24 hrs by crystal violet-staining based assay; assay type: functional; details: ATCC 25922, 24 h
SMILES,MIC (Pseudomonas aeruginosa [1]),MIC [2],MBIC50 [3],inhibition [3],MBIC50 (Pseudomonas aeruginosa [4]),inhibition (Pseudomonas aeruginosa [4]),MIC (Staphylococcus aureus [5]),MIC (Staphylococcus aureus [6]),MBIC50 (Staphylococcus aureus [7]),inhibition (Staphylococcus aureus [7]),MBIC50 (Escherichia coli [8]),inhibition (Escherichia coli [8]),MIC (Escherichia coli [9]),MBIC50 (Staphylococcus aureus [10]),inhibition (Staphylococcus aureus [10]),inhibition at 100 µg/mL (Pseudomonas aeruginosa [11]),inhibition at 100 µg/mL (Escherichia coli [12])
Cn1cc(-c2nn3cc(-c4ccc([N+](=O)[O-])cc4)nc3s2)c2ccccc21,> 100 µg/mL,> 100 µg/mL,21 µM,Dose-dependent effect,30.1 µM,Dose-dependent effect,> 100 µg/mL,> 100 µg/mL,21 µM,Dose-dependent effect,34.3 µM,Dose-dependent effect,> 100 µg/mL,3 µM,Dose-dependent effect,–,–
Br.Cn1cc(-c2nn3cc(-c4ccc([N+](=O)[O-])cc4)nc3s2)c2cc(Br)ccc21,> 100 µg/mL,> 100 µg/mL,71.7 µM,Dose-dependent effect,38.6 µM,Dose-dependent effect,> 100 µg/mL,> 100 µg/mL,20.9 µM,Dose-dependent effect,19.6 µM,Dose-dependent effect,> 100 µg/mL,3.1 µM,Dose-dependent effect,–,–
Cn1cc(-c2nn3cc(-c4ccc(C(F)(F)F)cc4)nc3s2)c2ccccc21,> 100 µg/mL,> 100 µg/mL,inactive,–,inactive,–,> 100 µg/mL,> 100 µg/mL,inactive,–,inactive,–,> 100 µg/mL,inactive,–,–,–
Br.Fc1ccc(-c2cn3nc(-c4c[nH]c5ccc(Br)cc45)sc3n2)cc1,> 100 µg/mL,> 100 µg/mL,inactive,–,inactive,–,> 100 µg/mL,> 100 µg/mL,inactive,–,inactive,–,> 100 µg/mL,inactive,–,–,–
Br.Brc1ccc2[nH]cc(-c3nn4cc(-c5ccccc5)nc4s3)c2c1,> 100 µg/mL,> 100 µg/mL,inactive,–,inactive,–,> 100 µg/mL,> 100 µg/mL,inactive,–,inactive,–,> 100 µg/mL,inactive,–,–,–
Br.Clc1ccc2[nH]cc(-c3nn4cc(-c5ccccc5)nc4s3)c2c1,> 100 µg/mL,> 100 µg/mL,inactive,–,inactive,–,> 100 µg/mL,> 100 µg/mL,inactive,–,inactive,–,> 100 µg/mL,inactive,–,–,–
O=[N+]([O-])c1ccc(-c2cn3nc(-c4c[nH]c5ccccc45)sc3n2)cc1,> 100 µg/mL,> 100 µg/mL,41.2 µM,Dose-dependent effect,–,–,> 100 µg/mL,> 100 µg/mL,47.5 µM,Dose-dependent effect,–,–,> 100 µg/mL,20.2 µM,Dose-dependent effect,< 15%,< 15%
Br.COc1cccc(-c2cn3nc(-c4c[nH]c5ccccc45)sc3n2)c1,> 100 µg/mL,> 100 µg/mL,33.4 µM,Dose-dependent effect,80.2 µM,Dose-dependent effect,> 100 µg/mL,> 100 µg/mL,80.2 µM,Dose-dependent effect,69.7 µM,Dose-dependent effect,> 100 µg/mL,37 µM,Dose-dependent effect,–,–
Br.Cn1cc(-c2nn3cc(-c4ccc(F)cc4)nc3s2)c2cc(Br)ccc21,> 100 µg/mL,> 100 µg/mL,inactive,–,inactive,–,> 100 µg/mL,> 100 µg/mL,inactive,–,inactive,–,> 100 µg/mL,inactive,–,–,–
Br.COc1cccc(-c2cn3nc(-c4c[nH]c5ccc(Br)cc45)sc3n2)c1,> 100 µg/mL,> 100 µg/mL,inactive,–,inactive,–,> 100 µg/mL,> 100 µg/mL,inactive,–,inactive,–,> 100 µg/mL,inactive,–,–,–
Br.Fc1ccc(-c2cn3nc(-c4c[nH]c5ccc(Cl)cc45)sc3n2)cc1,> 100 µg/mL,> 100 µg/mL,100.7 µM,Dose-dependent effect,–,–,> 100 µg/mL,> 100 µg/mL,51.3 µM,Dose-dependent effect,–,–,> 100 µg/mL,24.2 µM,Dose-dependent effect,< 15%,< 15%
Br.c1ccc(-c2cn3nc(-c4c[nH]c5ccccc45)sc3n2)cc1,> 100 µg/mL,> 100 µg/mL,59.1 µM,Dose-dependent effect,–,–,> 100 µg/mL,> 100 µg/mL,35.9 µM,Dose-dependent effect,–,–,> 100 µg/mL,46.5 µM,Dose-dependent effect,< 15%,< 15%
Br.Cn1cc(-c2nn3cc(-c4ccc(F)cc4)nc3s2)c2ccccc21,> 100 µg/mL,> 100 µg/mL,68.9 µM,Dose-dependent effect,–,–,> 100 µg/mL,> 100 µg/mL,8.6 µM,Dose-dependent effect,–,–,> 100 µg/mL,17.9 µM,Dose-dependent effect,< 15%,< 15%
FC(F)(F)c1ccc(-c2cn3nc(-c4c[nH]c5ccccc45)sc3n2)cc1,> 100 µg/mL,> 100 µg/mL,inactive,–,inactive,–,> 100 µg/mL,> 100 µg/mL,inactive,–,inactive,–,> 100 µg/mL,inactive,–,–,–
